This note sets out measurements from the array DNA melting data of Ke et al. (doi:10.1101/2024.01.08.574731).

The nature of data set [1]: melting temperature; fluorescence melt of hairpins on a sequencing array, two-state fit, raised by 9.35 °C to match UV melts. To be noted: sodium 0.088 M. The gist of the method: (§1)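 Bootstrapped two-state fits yielded melting temperature and folding enthalpy for library hairpins. Cy3 fluorescence, with annealed Cy3 and quencher oligos, was imaged on a sequenced MiSeq flow cell in 50 mM Na-HEPES pH 8.0, 25 mM NaCl in 2.5 °C steps up to 60 °C, and normalised to pre-quench Cy3 and to control constructs. Four replicates were combined by inverse variance, and fitted temperatures were raised by 9.35 °C to match UV melts.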

Data set [2] can be described thus: folding enthalpy; higher = less favourable; fluorescence melt of hairpins on a sequencing array, two-state fit. To be noted: sodium 0.088 M. In outline:
as §1

Turning to GATGACGAAAGTCGTATC ((((((....)))..))), the Tm in data set [1] was determined as 36 °C. Besides, the folding enthalpy in data set [2] was -12.1 kcal/mol.

Take GATGACGAAAGTCTCATC ((((((....)))..))): the Tm in data set [1] was 32.5 °C. Besides, in data set [2], the folding enthalpy is -9.72 kcal/mol.

As to GATGACGAAAGTCTTATC ((((((....)))..))), the Tm in data set [1] is 25.5 °C. The folding enthalpy in data set [2] was -12.4 kcal/mol.

As for GATGACGGAAACGTCGTC ((.((((....)))).)), the Tm in data set [1] stood at 52.8 °C. Further, the folding enthalpy in data set [2] is -43.3 kcal/mol.

As for GATGAGAAATCATC (((((....))))), the Tm in data set [1] came to 39.8 °C. Besides, the folding enthalpy in data set [2] was -20.6 kcal/mol.

Take GATGAGCGAAAGCTTATC (((.(((....))).))): the Tm in data set [1] worked out at 49.1 °C. For the same sequence, the folding enthalpy in data set [2] was -28.3 kcal/mol.

As to GATGAGGGAAACCTCACC (.(((((....))))).), in data set [1], the Tm stood at 35.5 °C. For the same sequence, in data set [2], the folding enthalpy is -15.7 kcal/mol.

Turning to GATGATGGAAACATCATC (((((((....))))))), in data set [1], the Tm came out at 58.1 °C. In addition, the folding enthalpy in data set [2] was -45 kcal/mol.

For GATGCACGAAAGTGATC (((.(((....)))))), the Tm in data set [1] worked out at 36.6 °C. Besides, the folding enthalpy in data set [2] is -13.6 kcal/mol.

Consider GATGCAGAAATGCATC ((((((....)))))), for which, in data set [1], the Tm came to 58.7 °C. In addition, in data set [2], the folding enthalpy is -36.7 kcal/mol.

Turning to GATGCAGCGAAAGCTATC (((..(((....)))))), the Tm in data set [1] is 24.7 °C. The folding enthalpy in data set [2] is -9.06 kcal/mol.

For GATGCAGGAAACTGCATC (((((((....))))))), the Tm in data set [1] came out at 64.7 °C. The folding enthalpy in data set [2] was -43.6 kcal/mol.

As for GATGCCGAAAGGCCTATC ((((((....)))..))), the Tm in data set [1] was determined as 24 °C. The folding enthalpy in data set [2] is -6.67 kcal/mol.

As for GATGCCGAAAGGCGGATC ((((((....)))..))), the Tm in data set [1] stood at 40.5 °C. Further, the folding enthalpy in data set [2] is -10.5 kcal/mol.

Take GATGCGCCGAAAGGCATC (((..(((....)))))): the Tm in data set [1] is 31.4 °C. Besides, the folding enthalpy in data set [2] was -12.4 kcal/mol.

Take GATGCGGGAAACCGCGTC ((.((((....)))).)): in data set [1], the Tm is 59.9 °C. In addition, in data set [2], the folding enthalpy is -19.2 kcal/mol.

Take GATGCGGGAAACCGTGTC ((..(((....)))..)): the Tm in data set [1] was 43.7 °C. Also, in data set [2], the folding enthalpy was -26.3 kcal/mol.

GATGCGGGAAACTGCGTC ((.((.(....).)).)): the Tm in data set [1] worked out at 44.2 °C. Also, the folding enthalpy in data set [2] was -21.1 kcal/mol.

Regarding GATGGAGGAAACCCCATC (((((.(....).))))), the Tm in data set [1] came out at 43 °C. The folding enthalpy in data set [2] is -31.6 kcal/mol.

Take GATGGCCGAAAGGCGATC (((.(((....))).))): the Tm in data set [1] was found to be 52.8 °C. Moreover, the folding enthalpy in data set [2] is -23.9 kcal/mol.

As for GATGGCGAAAGCCCGATC ((((((....)))..))), the Tm in data set [1] is 27.7 °C. Also, the folding enthalpy in data set [2] is -9.89 kcal/mol.

Take GATGGCGAAAGCCGATC ((((((....))).))): in data set [1], the Tm was found to be 47.6 °C. The folding enthalpy in data set [2] is -15.4 kcal/mol.

For the sequence GATGGGAAACCATC (((((....))))), in data set [1], the Tm came to 49.9 °C. For the same sequence, the folding enthalpy in data set [2] is -26.5 kcal/mol.

For GATGGGACGAAAGTCATC (((..(((....)))))), the Tm in data set [1] worked out at 31.9 °C. Besides, the folding enthalpy in data set [2] is -15.4 kcal/mol.

Consider GATGGGCGAAAGCCTATC (((.(((....))).))), for which the Tm in data set [1] was found to be 53.9 °C. Further, the folding enthalpy in data set [2] is -22.3 kcal/mol.

Take GATGGGGAAACCCATC ((((((....)))))): the Tm in data set [1] came out at 57.8 °C. For the same sequence, in data set [2], the folding enthalpy is -34.2 kcal/mol.

As to GATGGGGGAAACCCCACC (.(((((....))))).), the Tm in data set [1] worked out at 39.9 °C. Besides, the folding enthalpy in data set [2] was -12.6 kcal/mol.

As for GATGGGGGAAACCCTATC (((.(((....))).))), the Tm in data set [1] stood at 45 °C. In addition, the folding enthalpy in data set [2] was -23.4 kcal/mol.

In the case of GATGTACCGAAAGGTATC (((..(((....)))))), the Tm in data set [1] worked out at 32.2 °C. Also, the folding enthalpy in data set [2] was -14 kcal/mol.

Consider GATGTAGGAAACTACATC (((((((....))))))), for which the Tm in data set [1] amounted to 54.6 °C. In addition, in data set [2], the folding enthalpy is -40.4 kcal/mol.

With GATGTAGGAAACTGCATC ((((.((....)).)))), the Tm in data set [1] is 45 °C. Besides, the folding enthalpy in data set [2] is -34.6 kcal/mol.

As for GATGTCGCGAAAGCGATC (((..(((....)))))), the Tm in data set [1] was found to be 31.1 °C. For the same sequence, the folding enthalpy in data set [2] was -8.5 kcal/mol.

For the sequence GATGTGCGAAAGCAGATC (((.(((....))).))), the Tm in data set [1] was 52.5 °C. The folding enthalpy in data set [2] is -32.7 kcal/mol.

In the case of GATGTGGGAAACCACACC (.(((((....))))).), in data set [1], the Tm was 39 °C. Moreover, in data set [2], the folding enthalpy is -14.1 kcal/mol.

For the sequence GATGTGGGAAACCACGTC ((.((((....)))).)), the Tm in data set [1] was found to be 51 °C. Besides, the folding enthalpy in data set [2] is -26.5 kcal/mol.

With GATGTGGGAAACCATGTC ((..(((....)))..)), the Tm in data set [1] came out at 34.9 °C. Further, the folding enthalpy in data set [2] is -32.6 kcal/mol.
